Measured values taken from ChEMBL document CHEMBL2150951, “Studies on the antimicrobial properties of N-acylated ciprofloxacins” (2012).
≈ marks a conversion by molar mass, not a printed value. Calls of active or inactive are those of the source. The calls are words filed in the database; no cut-off is given here.

Key:
Staphylococcus aureus [1] = experiment: Antibacterial activity against methicillin-susceptible Staphylococcus aureus SH1000; format: functional
Summary of the method: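 MIC in µg/ml, tested in triplicate and averaged, with ciprofloxacin as positive control.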

Escherichia coli [2] = experiment: Antibacterial activity against Escherichia coli DH5alpha at 50 ug per disc by Kirby-Bauer disc diffusion assay; format: functional; conditions: DH5[alpha], read-out: DIZ
Summary of the method: (§1)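 Disks carried 50 µg of compound. Zone diameter was measured to the nearest mm and averaged over three independent experiments. A value of 6 mm, the disk diameter, was recorded where no inhibition was seen.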

Bartonella quintana = experiment: Antibacterial activity against Bartonella quintana ATCC VR358 at 20 ug per disc after 7 days by Kirby-Bauer disc diffusion assay; format: functional; conditions: ATCC VR358, 168 h, read-out: DIZ
Summary of the method: (§2)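 Each paper disk was loaded with 20 µl of a 1 mg/ml solution, dried for 20 min and stored desiccated at 4 °C. Growth from 4-day plates was suspended in heart infusion broth to McFarland 2.0 and swabbed onto chocolate agar (heart infusion agar base with 5% bovine hemoglobin). Plates were incubated 1 week at 37 °C in 5% CO2. Zone diameter was read to the nearest mm, in triplicate and averaged.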

Staphylococcus aureus [3] = experiment: Antibacterial activity against methicillin-resistant Staphylococcus aureus isolate CBD 635; format: functional
Summary of the method: (§3)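 MIC against S. aureus strains was run by an earlier published procedure, tested in triplicate. Values were averaged and expressed as µg/ml of compound.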

Staphylococcus aureus [4] = experiment: Antibacterial activity against methicillin-resistant Staphylococcus aureus ATCC 43300; format: functional; summary of the method: as §3
[5] = Antibacterial activity against Bartonella henselae ATCC 49882 at 20 ug per disc after 7 days by Kirby-Bauer disc diffusion assay; format: functional, Bartonella henselae str. Houston-1; conditions: ATCC 49882, 168 h, read-out: DIZ; summary of the method: as §2
Bartonella vinsonii = experiment: Antibacterial activity against Bartonella vinsonii ATCC VR152 at 20 ug per disc after 7 days by Kirby-Bauer disc diffusion assay; format: functional; conditions: ATCC VR152, 168 h, read-out: DIZ; summary of the method: as §2
Enterococcus faecalis = experiment: Antibacterial activity against Enterococcus faecalis DS16 at 50 ug per disc by Kirby-Bauer disc diffusion assay; format: functional; conditions: read-out: DIZ; summary of the method: as §1
Bacillus anthracis = experiment: Antibacterial activity against Bacillus anthracis sterne at 50 ug per disc by Kirby-Bauer disc diffusion assay; format: functional; conditions: read-out: DIZ
Summary of the method: (§4)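 Kirby-Bauer disk diffusion with 50 µg compound per 6 mm paper disk. Organisms were grown and plated by an earlier method. The zone-of-inhibition diameter was recorded to the nearest mm and averaged over three independent experiments. No zone was reported as 6 mm, the disk diameter.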

Staphylococcus aureus [6] = experiment: Antibacterial activity against methicillin-resistant Staphylococcus aureus isolate CBD 635 at 50 ug per disc by Kirby-Bauer disc diffusion assay; format: functional; conditions: read-out: DIZ; summary of the method: as §4
Bartonella elizabethae = experiment: Antibacterial activity against Bartonella elizabethae F9251 at 20 ug per disc after 7 days by Kirby-Bauer disc diffusion assay; format: functional; conditions: F9251, 168 h, read-out: DIZ; summary of the method: as §2
[7] = Antibacterial activity against Bartonella henselae ATCC 49882 after 7 days by agar dilution method; format: functional, Bartonella henselae str. Houston-1; conditions: ATCC 49882, 168 h
Summary of the method: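 Agar dilution on chocolate agar containing compound at 10.0, 1.0 and 0.1 µg/ml, with 2-fold steps at and below 1.0 µg/ml for compounds active there. Controls were DMSO-only and drug-free plates. 25 µl of a McFarland 2.0 suspension in heart infusion broth was spotted and incubated 7 days at 37 °C in 5% CO2. Growth was scored +/− on duplicate plates; triplicate results were averaged.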

[8] = Antibacterial activity against Bartonella henselae Houston-1 infected in human HMEC1 cells assessed as intracellular bacterial load at 1 ug/mL incubated for 96 hrs followed by compound washout measured after 7 days relative to control; format: functional, Bartonella henselae str. Houston-1
Summary of the method: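 HMEC-1 cells grown in MCDB131 with 10% FBS, EGF and hydrocortisone were infected with B. henselae Houston-1 at MOI 100 for 4 h. Extracellular bacteria were killed with gentamicin (200 µg/ml, 1 h), then compound was added at 0.1 or 1.0 µg/ml for 96 h. After washing, cells were lysed with 0.1% saponin and lysates plated on chocolate agar for 7 days. CFU are given as a percentage of the media-only control.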

Bartonella henselae = experiment: Antibacterial activity against Bartonella henselae infected in african green monkey Vero cells by immunofluorescence staining; format: functional
Staphylococcus aureus [9] = experiment: Antibacterial activity against methicillin-susceptible Staphylococcus aureus SH1000 at 2.5 fold MIC by serial dilution method; format: functional
Summary of the method: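 Tryptic soy agar contained compound at 1x, 1.5x, 2.0x or 2.5x the measured MSSA MIC. Cells from 1 ml of an overnight MSSA broth culture were pelleted, resuspended in 100 µl TSB and spread with glass beads. Inoculum cfu was counted by serial dilution onto drug-free agar. Total colonies from at least 3 replicates are reported; frequency is colonies divided by total inoculum.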

Escherichia coli [10] = experiment: Inhibition of Escherichia coli DNA gyrase-mediated formation of supercoiled form of pUC19 at 1 to 100 ug/mL by gel electrophoresis
Summary of the method: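 Relaxed circular pUC19 was incubated with purified E. coli DNA gyrase and compound for 1 h at 37 °C. Relaxed and supercoiled DNA were resolved and quantified by gel electrophoresis.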

Row | Compound | MIC (Staphylococcus aureus [1]) | zone of inhibition at 50 µg/disc (Escherichia coli [2]) | zone of inhibition at 20 µg/disc (Bartonella quintana) | MIC (Staphylococcus aureus [3]) | MIC (Staphylococcus aureus [4]) | zone of inhibition at 20 µg/disc [5] | zone of inhibition at 20 µg/disc (Bartonella vinsonii) | zone of inhibition at 50 µg/disc (Enterococcus faecalis) | zone of inhibition at 50 µg/disc (Bacillus anthracis) | zone of inhibition at 50 µg/disc (Staphylococcus aureus [6]) | zone of inhibition at 20 µg/disc (Bartonella elizabethae) | MIC [7] | Activity [8] | MIC (Bartonella henselae) | CFU/ml (Staphylococcus aureus [9]) | gyrase inhibition (active/inactive) (Escherichia coli [10])
1 | CCCCC(CC)C(=O)N1CCN(c2cc3c(cc2F)c(=O)c(C(=O)O)cn3C2CC2)CC1 (stereo not drawn) | 10 µg/mL (≈ 21.9 µM) | 6 mm | 6 mm | > 100 µg/mL | > 100 µg/mL | 12 mm | 15 mm | 28 mm | 65 mm | 26 mm | 12 mm |  |  |  |  | 
2 | CCCC(CCC)C(=O)N1CCN(c2cc3c(cc2F)c(=O)c(C(=O)O)cn3C2CC2)CC1 | 10 µg/mL (≈ 21.9 µM) | 6 mm | 6 mm | > 100 µg/mL | > 100 µg/mL | 14 mm | 6 mm | 26 mm | 72 mm | 6 mm | 6 mm | 5 µg/mL (≈ 10.9 µM) |  |  |  | 
3 | O=C(O)c1cn(C2CC2)c2cc(N3CCN(C(=O)c4ccccc4)CC3)c(F)cc2c1=O | 25 µg/mL (≈ 57.4 µM) | 6 mm | 7 mm | > 100 µg/mL | > 100 µg/mL | 21 mm | 12 mm | 6 mm | 49 mm | 6 mm | 13 mm | 0.2 µg/mL (≈ 0.459 µM) |  |  |  | 
4 | O=C(O)c1cn(C2CC2)c2cc(N3CCNCC3)c(F)cc2c1=O [CIPROFLOXACIN] | 10 µg/mL (≈ 30.2 µM) | 43 mm | 6 mm |  | 15 µg/mL (≈ 45.3 µM) | 56 mm | 58 mm | 31 mm | 42 mm | 6 mm | 58 mm | 0.5 µg/mL (≈ 1.51 µM) | <=10% | 15.2 µg/mL (≈ 45.9 µM) | 551 | 
5 | CCC(CC)C(=O)N1CCN(c2cc3c(cc2F)c(=O)c(C(=O)O)cn3C2CC2)CC1 | > 100 µg/mL | 39 mm | 17 mm | > 100 µg/mL | 1 µg/mL (≈ 2.33 µM) | 33 mm | 25 mm | 22 mm | 81 mm | 30 mm | 26 mm | 5 µg/mL (≈ 11.6 µM) |  |  |  | 
6 | CCCCCCC(=O)N1CCN(c2cc3c(cc2F)c(=O)c(C(=O)O)cn3C2CC2)CC1 | 25 µg/mL (≈ 56.4 µM) | 45 mm | 20 mm | > 100 µg/mL | > 100 µg/mL | 28 mm | 22 mm | 36 mm | 71 mm | 30 mm | 20 mm | 10 µg/mL (≈ 22.5 µM) |  |  |  | 
7 | CCCC(=O)N1CCN(c2cc3c(cc2F)c(=O)c(C(=O)O)cn3C2CC2)CC1 | > 100 µg/mL | 48 mm | 29 mm | > 100 µg/mL | > 100 µg/mL | 34 mm | 44 mm | 40 mm | 86 mm | 6 mm | 42 mm | 0.5 µg/mL (≈ 1.25 µM) | <=10% |  |  | 
8 | C[C@H]1COc2c(N3CCN(C)CC3)c(F)cc3c(=O)c(C(=O)O)cn1c23.C[C@H]1COc2c(N3CCN(C)CC3)c(F)cc3c(=O)c(C(=O)O)cn1c23.O [LEVOFLOXACIN] |  |  |  |  |  |  |  |  |  |  |  |  |  | 0.84 µg/mL |  | 
9 | CCCCCCCC(=O)N1CCN(c2cc3c(cc2F)c(=O)c(C(=O)O)cn3C2CC2)CC1 | 25 µg/mL (≈ 54.6 µM) | 6 mm | 14 mm | > 100 µg/mL | 25 µg/mL (≈ 54.6 µM) | 16 mm | 15 mm | 29 mm | 65 mm | 6 mm | 14 mm | 10 µg/mL (≈ 21.9 µM) |  |  |  | 
10 | CCC(=O)N1CCN(c2cc3c(cc2F)c(=O)c(C(=O)O)cn3C2CC2)CC1 | 40 µg/mL (≈ 103 µM) | 57 mm | 58 mm | > 100 µg/mL | > 100 µg/mL | 56 mm | 60 mm | 46 mm | 86 mm | 20 mm | 57 mm | 0.5 µg/mL (≈ 1.29 µM) | <=10% |  | 0 | Active
11 | CCCCCC(=O)N1CCN(c2cc3c(cc2F)c(=O)c(C(=O)O)cn3C2CC2)CC1 | 20 µg/mL (≈ 46.6 µM) | 30 mm | 30 mm | > 100 µg/mL | 25 µg/mL (≈ 58.2 µM) | 31 mm | 21 mm | 38 mm | 77 mm | 36 mm | 30 mm | 5 µg/mL (≈ 11.6 µM) |  |  |  | Active
12 | CC(CC(=O)N1CCN(c2cc3c(cc2F)c(=O)c(C(=O)O)cn3C2CC2)CC1)CC(C)(C)C (stereo not drawn) | 25 µg/mL (≈ 53 µM) | 6 mm | 7 mm | > 100 µg/mL | > 100 µg/mL | 15 mm | 10 mm | 25 mm | 80 mm | 35 mm | 8 mm | 1 µg/mL (≈ 2.12 µM) |  |  |  | Active
13 | CCCCCCCCC(=O)N1CCN(c2cc3c(cc2F)c(=O)c(C(=O)O)cn3C2CC2)CC1 | 10 µg/mL (≈ 21.2 µM) | 30 mm | 11 mm | > 100 µg/mL | 10 µg/mL (≈ 21.2 µM) | 6 mm | 14 mm | 23 mm | 55 mm | 22 mm | 12 mm | 10 µg/mL (≈ 21.2 µM) |  |  |  | 
14 | C[C@@H]1CN(c2c(F)c(N)c3c(=O)c(C(=O)O)cn(C4CC4)c3c2F)C[C@H](C)N1 [SPARFLOXACIN] |  |  |  |  |  |  |  |  |  |  |  |  |  | 6.4 µg/mL (≈ 16.3 µM) |  | 
15 | CC1COc2c(N3CCN(C)CC3)c(F)cc3c(=O)c(C(=O)O)cn1c23 (stereo not drawn) [OFLOXACIN] |  |  |  |  |  |  |  |  |  |  |  |  |  | 5.6 µg/mL (≈ 15.5 µM) |  | 
16 | CC(C)(C)C(=O)N1CCN(c2cc3c(cc2F)c(=O)c(C(=O)O)cn3C2CC2)CC1 | 7.5 µg/mL (≈ 18.1 µM) | 51 mm | 33 mm | > 100 µg/mL | > 100 µg/mL | 40 mm | 36 mm | 44 mm | 80 mm | 22 mm | 36 mm |  |  |  |  | Active
17 | CCCCC(=O)N1CCN(c2cc3c(cc2F)c(=O)c(C(=O)O)cn3C2CC2)CC1 | 7.5 µg/mL (≈ 18.1 µM) | 47 mm | 35 mm | > 100 µg/mL | 1 µg/mL (≈ 2.41 µM) | 38 mm | 57 mm | 39 mm | 80 mm | 30 mm | 35 mm | 5 µg/mL (≈ 12 µM) |  |  |  | 
